Source: ChEMBL document CHEMBL1944580, “Synthesis of novel sulfonamide-1,2,4-triazoles, 1,3,4-thiadiazoles and 1,3,4-oxadiazoles, as potential antibacterial and antifungal agents. Biological evaluation and conformational analysis studies” (2012)

Columns and labels:
Aspergillus fumigatus [1] = assay: Antifungal activity against Aspergillus fumigatus human isolate after 72 hrs by serial dilution method; assay type: functional
How it was run: (§1)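 Modified microdilution MIC. Spores were washed from malt agar cultures with sterile 0.85% saline containing 0.1% Tween 80 and adjusted to about 1.0 × 10^5 per 100 µl well in malt broth. Compounds were dissolved in DMSO (1 mg/ml). Plates incubated 72 h at 28 °C. MIC is the lowest concentration with no visible growth under a binocular microscope. Bifonazole and ketoconazole were the references.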

Pseudomonas aeruginosa [2] = assay: Antibacterial activity against Pseudomonas aeruginosa ATCC 27853 treated for 24 hrs followed by sub-cultivated for 72 hrs by micro dilution method; assay type: functional
How it was run: (§2)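 2 µl from each well was serially subcultured into 100 µl fresh broth per well and incubated a further 72 h. MBC is the lowest concentration with no visible growth, taken as 99.5% killing of the original inoculum. Streptomycin and ampicillin were the positive controls.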

Pseudomonas aeruginosa [3] = assay: Antibacterial activity against Pseudomonas aeruginosa ATCC 27853 after 24 hrs by micro dilution method; assay type: functional; conditions: ATCC 27853, 24 h
How it was run: (§3)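 Microdilution MIC in 96-well plates. Bacterial suspensions adjusted in sterile saline to 1.0 × 10^5 CFU/ml, giving 1.0 × 10^4 cfu per well in LB broth. Compounds tested at up to 1 mg/ml. Plates incubated 24 h. MIC taken as the lowest concentration with no visible growth under a binocular microscope. OD at 655 nm was also read against a blank and the positive control. Streptomycin and ampicillin were the positive controls.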

Trichoderma viride [4] = assay: Antifungal activity against Trichoderma viride IAM 5061 after 72 hrs by serial dilution method; assay type: functional; conditions: IAM 5061, 72 h; how it was run: as §1
Staphylococcus aureus [5] = assay: Antibacterial activity against Staphylococcus aureus ATCC 6538 after 24 hrs by micro dilution method; assay type: functional; conditions: ATCC 6538, 24 h; how it was run: as §3
Salmonella typhimurium [6] = assay: Antibacterial activity against Salmonella Typhimurium ATCC 13311 treated for 24 hrs followed by sub-cultivated for 72 hrs by micro dilution method; assay type: functional, Salmonella enterica subsp. enterica serovar Typhimurium; conditions: Salmonella enterica; how it was run: as §2
Trichoderma viride [7] = assay: Antifungal activity against Trichoderma viride IAM 5061 treated for 72 hrs followed by sub-cultivated for 5 days by serial dilution method; assay type: functional
How it was run: (§4)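 MFC obtained after the 72 h, 28 °C malt-broth microdilution (spore inoculum about 1.0 × 10^5 per well, compounds from 1 mg/ml DMSO). 2 µl was serially subcultured into 100 µl broth per well and incubated a further 5 days at 28 °C. MFC is the lowest concentration with no visible growth, taken as 99.5% killing of the original inoculum.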

Aspergillus niger [8] = assay: Antifungal activity against Aspergillus niger ATCC 6275 treated for 72 hrs followed by sub-cultivated for 5 days by serial dilution method; assay type: functional; how it was run: as §4
Bacillus cereus [9] = assay: Antibacterial activity against Bacillus cereus clinical isolate after 24 hrs by micro dilution method; assay type: functional; how it was run: as §3
Aspergillus flavus [10] = assay: Antifungal activity against Aspergillus flavus ATCC 9643 treated for 72 hrs followed by sub-cultivated for 5 days by serial dilution method; assay type: functional; how it was run: as §4
Micrococcus flavus [11] = assay: Antibacterial activity against Micrococcus flavus ATCC 10240 treated for 24 hrs followed by sub-cultivated for 72 hrs by micro dilution method; assay type: functional; how it was run: as §2
Aspergillus versicolor [12] = assay: Antifungal activity against Aspergillus versicolor ATCC 11730 treated for 72 hrs followed by sub-cultivated for 5 days by serial dilution method; assay type: functional; how it was run: as §4
Aspergillus flavus [13] = assay: Antifungal activity against Aspergillus flavus ATCC 9643 after 72 hrs by serial dilution method; assay type: functional; conditions: ATCC 9643, 72 h; how it was run: as §1
Salmonella typhimurium [14] = assay: Antibacterial activity against Salmonella Typhimurium ATCC 13311 after 24 hrs by micro dilution method; assay type: functional, Salmonella enterica subsp. enterica serovar Typhimurium; conditions: Salmonella enterica, ATCC 13311, 24 h; how it was run: as §3
Fulvia fulva [15] = assay: Antifungal activity against Fulvia fulva treated for 72 hrs followed by sub-cultivated for 5 days by serial dilution method; assay type: functional; how it was run: as §4
Penicillium ochrochloron [16] = assay: Antifungal activity against Penicillium ochrochloron ATCC 9112 after 72 hrs by serial dilution method; assay type: functional; conditions: ATCC 9112, 72 h; how it was run: as §1
Enterobacter cloacae [17] = assay: Antibacterial activity against Enterobacter cloacae human isolate after 24 hrs by micro dilution method; assay type: functional; how it was run: as §3
Talaromyces funiculosus [18] = assay: Antifungal activity against Penicillium funiculosum ATCC 36839 treated for 72 hrs followed by sub-cultivated for 5 days by serial dilution method; assay type: functional; how it was run: as §4
Micrococcus flavus [19] = assay: Antibacterial activity against Micrococcus flavus ATCC 10240 after 24 hrs by micro dilution method; assay type: functional; conditions: ATCC 10240, 24 h; how it was run: as §3
Talaromyces funiculosus [20] = assay: Antifungal activity against Penicillium funiculosum ATCC 36839 after 72 hrs by serial dilution method; assay type: functional; conditions: ATCC 36839, 72 h; how it was run: as §1
Aspergillus fumigatus [21] = assay: Antifungal activity against Aspergillus fumigatus human isolate treated for 72 hrs followed by sub-cultivated for 5 days by serial dilution method; assay type: functional; how it was run: as §4
Listeria monocytogenes [22] = assay: Antibacterial activity against Listeria monocytogenes NCTC 7973 after 24 hrs by micro dilution method; assay type: functional; conditions: NCTC 7973, 24 h; how it was run: as §3
Escherichia coli [23] = assay: Antibacterial activity against Escherichia coli ATCC 35210 after 24 hrs by micro dilution method; assay type: functional; conditions: ATCC 35210, 24 h; how it was run: as §3
Bacillus cereus [24] = assay: Antibacterial activity against Bacillus cereus clinical isolate treated for 24 hrs followed by sub-cultivated for 72 hrs by micro dilution method; assay type: functional; how it was run: as §2
Aspergillus niger [25] = assay: Antifungal activity against Aspergillus niger ATCC 6275 after 72 hrs by serial dilution method; assay type: functional; conditions: ATCC 6275, 72 h; how it was run: as §1
Aspergillus versicolor [26] = assay: Antifungal activity against Aspergillus versicolor ATCC 11730 after 72 hrs by serial dilution method; assay type: functional; conditions: ATCC 11730, 72 h; how it was run: as §1
Penicillium ochrochloron [27] = assay: Antifungal activity against Penicillium ochrochloron ATCC 9112 treated for 72 hrs followed by sub-cultivated for 5 days by serial dilution method; assay type: functional; how it was run: as §4
Fulvia fulva [28] = assay: Antifungal activity against Fulvia fulva after 72 hrs by serial dilution method; assay type: functional; how it was run: as §1
Enterobacter cloacae [29] = assay: Antibacterial activity against Enterobacter cloacae human isolate treated for 24 hrs followed by sub-cultivated for 72 hrs by micro dilution method; assay type: functional; how it was run: as §2
Listeria monocytogenes [30] = assay: Antibacterial activity against Listeria monocytogenes NCTC 7973 treated for 24 hrs followed by sub-cultivated for 72 hrs by micro dilution method; assay type: functional; how it was run: as §2
Staphylococcus aureus [31] = assay: Antibacterial activity against Staphylococcus aureus ATCC 6538 treated for 24 hrs followed by sub-cultivated for 72 hrs by micro dilution method; assay type: functional; how it was run: as §2
Escherichia coli [32] = assay: Antibacterial activity against Escherichia coli ATCC 35210 treated for 24 hrs followed by sub-cultivated for 72 hrs by micro dilution method; assay type: functional; how it was run: as §2

CCCCNc1nnc(Cc2cc(OC)c(OC)cc2S(=O)(=O)N(C)C)o1
380 µM: MBC (Staphylococcus aureus [31])
130 µM: MIC (Aspergillus fumigatus [1]) | MIC (Pseudomonas aeruginosa [3]) | MIC (Trichoderma viride [4]) | MFC (Trichoderma viride [7]) | MIC (Salmonella typhimurium [14]) | MIC (Fulvia fulva [28])
500 µM: MBC (Micrococcus flavus [11]) | MFC (Talaromyces funiculosus [18])
750 µM: MFC (Aspergillus niger [8]) | MFC (Aspergillus flavus [10]) | MFC (Aspergillus versicolor [12]) | MFC (Penicillium ochrochloron [27]) | MBC (Enterobacter cloacae [29]) | MBC (Listeria monocytogenes [30])
250 µM: MBC (Pseudomonas aeruginosa [2]) | MIC (Staphylococcus aureus [5]) | MBC (Salmonella typhimurium [6]) | MIC (Bacillus cereus [9]) | MIC (Aspergillus flavus [13]) | MFC (Fulvia fulva [15]) | MIC (Penicillium ochrochloron [16]) | MIC (Micrococcus flavus [19]) | MIC (Talaromyces funiculosus [20]) | MFC (Aspergillus fumigatus [21]) | MIC (Listeria monocytogenes [22]) | MBC (Bacillus cereus [24]) | MIC (Aspergillus niger [25]) | MIC (Aspergillus versicolor [26])
630 µM: MIC (Enterobacter cloacae [17]) | MIC (Escherichia coli [23]) | MBC (Escherichia coli [32])

COc1cc(Cc2nnc(NC(C)(C)C)o2)c(S(=O)(=O)N(C)C)cc1OC
130 µM: MIC (Aspergillus fumigatus [1]) | MFC (Trichoderma viride [7]) | MIC (Aspergillus flavus [13]) | MIC (Salmonella typhimurium [14]) | MIC (Penicillium ochrochloron [16]) | MIC (Talaromyces funiculosus [20]) | MIC (Aspergillus versicolor [26])
390 µM: MBC (Pseudomonas aeruginosa [2]) | MIC (Pseudomonas aeruginosa [3]) | MIC (Bacillus cereus [9]) | MIC (Escherichia coli [23]) | MBC (Bacillus cereus [24]) | MBC (Listeria monocytogenes [30]) | MBC (Escherichia coli [32])
500 µM: MBC (Micrococcus flavus [11]) | MBC (Staphylococcus aureus [31])
250 µM: MIC (Staphylococcus aureus [5]) | MBC (Salmonella typhimurium [6]) | MFC (Aspergillus flavus [10]) | MFC (Fulvia fulva [15]) | MFC (Talaromyces funiculosus [18]) | MIC (Micrococcus flavus [19]) | MFC (Aspergillus fumigatus [21]) | MIC (Listeria monocytogenes [22]) | MIC (Aspergillus niger [25]) | MIC (Fulvia fulva [28])
60 µM: MIC (Trichoderma viride [4])
630 µM: MIC (Enterobacter cloacae [17]) | MBC (Enterobacter cloacae [29])
380 µM: MFC (Aspergillus niger [8]) | MFC (Aspergillus versicolor [12]) | MFC (Penicillium ochrochloron [27])
